Activity calls are given as the source filed them.
Columns and labels:
[1] = system: HEp-2; test: Induction of cell morphological changes in human Hep2 cells assessed as cytoplasmic retraction at 3 to 5 uM after 24 hrs by Hoechst 33258 staining-based phase contrast microscopy in presence of UVA light; format: functional
[2] = system: HaCaT; test: Induction of cell morphological changes in human HaCaT cells assessed as cell elongation at 3 to 5 uM after 24 hrs by Hoechst 33258 staining-based phase contrast microscopy in presence of UVA light
[3] = system: HeLa; test: Induction of cell morphological changes in human HeLa cells assessed as appearance of rounded cells at 3 to 5 uM after 24 hrs by Hoechst 33258 staining-based phase contrast microscopy in presence of UVA light; format: functional
[4] = Drug uptake in golgi apparatus of human HeLa cells at 1 uM after 6 hrs by NBD dye-based fluorescence microscopy; format: ADME, cell-based
Method in brief: (§1)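 Cells grown on glass coverslips were incubated with 1×10^-6 M photosensitizer for 6 h at 37 °C, washed twice in PBS and imaged live by fluorescence microscopy. Organelle probes (ER-Tracker, ex 374/em 430 nm; NBD-Golgi, ex 466/em 536 nm) were applied for 30 min at the supplier's concentrations, and their patterns were compared with the compound signal.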

[5] = system: HEp-2; test: Increase in mitotic nuclei level in human Hep2 cells at LD50 after 24 hrs by Hoechst 33258 staining-based fluorescence microscopy in presence of UVA light; format: functional, cell-based
[6] = system: HeLa; test: Phototoxicity against human HeLa cells assessed as cell lethality at 3 to 250 uM incubated for 6 hrs followed by UV irradiation at 0.5 J/cm'2 measured after 24 hrs by MTT assay; format: functional
Method in brief: (§2)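 Cultures at 60–70% confluence were loaded with the photosensitizer for 6 h in medium with 1% FBS and <0.5% DMSO. Medium was then replaced and cells were irradiated with UVA (300–400 nm, 15.9 W/m² at 10 cm), then washed and kept in complete medium for 24 h. Survival was read by MTT (50 µg/mL, 4 h, 542 nm) as % of untreated control OD.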

[7] = system: HaCaT; test: Induction of cell morphological changes in human HaCaT cells assessed as appearance of necrotic cells with loss of membrane integrity at 3 to 5 uM after 24 hrs by Hoechst 33258 staining-based phase contrast microscopy in presence of UVA light
[8] = system: HeLa; test: Phototoxicity against human HeLa cells assessed as cell lethality at 3 to 250 uM incubated for 6 hrs followed by UV irradiation at 2 J/cm'2 measured after 24 hrs by MTT assay; format: functional; method in brief: as §2
[9] = system: HEp-2; test: Induction of apoptotic morphological changes in human Hep2 cells at LD50 after 24 hrs by Hoechst 33258 staining-based fluorescence microscopy in presence of UVA light; format: functional, cell-based
[10] = system: HaCaT; test: Phototoxicity against human HaCaT cells assessed as appearance of rounded cells at LD50 after 24 hrs by acridine orange/ethidium bromide staining-based assay in presence of 0.25 to 0.5 J/cm'2 UVA light; format: cell-based
Method in brief: (§3)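 Cells (HaCaT, HeLa in DMEM; HEp-2 in RPMI; 10% FBS) at 60–70% confluence were incubated 6 h with 3·10^-6 M photosensitizer (DMSO stock diluted in medium with 1% FBS, final DMSO <0.5%). Medium was replaced and cells were given 0.25 J/cm² UVA (300–400 nm). 24 h later, cells were stained live with 50 µg/ml AO plus 50 µg/ml EtBr in PBS. Within 15 min, 200 cells per condition were scored as living, rounded, apoptotic or necrotic.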

[11] = system: HaCaT; test: Induction of necrosis in human HaCaT cells at LD50 after 24 hrs by acridine orange/ethidium bromide staining-based assay in presence of 0.25 to 0.5 J/cm'2 UVA light; format: cell-based
[12] = system: HeLa; test: Induction of cell morphological changes in human HeLa cells assessed as cytoplasmic vacuolization at 3 to 5 uM after 24 hrs by Hoechst 33258 staining-based phase contrast microscopy in presence of UVA light; format: functional
[13] = system: HEp-2; test: Phototoxicity against human Hep2 cells assessed as appearance of rounded cells at LD50 after 24 hrs by acridine orange/ethidium bromide staining-based assay in presence of 0.25 to 0.5 J/cm'2 UVA light; format: functional, cell-based; method in brief: as §3
[14] = system: HeLa; test: Induction of necrosis in human HeLa cells at LD50 after 24 hrs by acridine orange/ethidium bromide staining-based assay in presence of 0.25 to 0.5 J/cm'2 UVA light; format: functional, cell-based
[15] = Dark toxicity against human HaCaT cells assessed as cell survival at 5 uM incubated for 6 hrs measured after 24 hrs by MTT assay; format: cell-based; details: read-out: Survival
Method in brief: (§4)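 Cells (HaCaT and HeLa in DMEM, HEp-2 in RPMI, each with 10% FBS, at 37 °C and 5% CO2) were treated at 60–70% confluence. The compound was added from a 10^-3 M DMSO stock in medium with 1% FBS (final DMSO <0.5%) at 3·10^-6 to 2.5·10^-5 M and kept in the dark (6 h per table footnote, 18 h per methods). After 24 h, MTT at 50 µg/mL for 4 h, read at 542 nm as % of control OD.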

[16] = Phototoxicity against human Hep2 cells assessed as cell lethality at 3 to 250 uM incubated for 6 hrs followed by UV irradiation at 2 J/cm'2 measured after 24 hrs by MTT assay; format: functional, HEp-2; method in brief: as §2
[17] = system: HaCaT; test: Phototoxicity against human HaCaT cells assessed as cell lethality at 3 to 250 uM incubated for 6 hrs followed by UV irradiation at 1 J/cm'2 measured after 24 hrs by MTT assay; format: cell-based; method in brief: as §2
[18] = system: HeLa; test: Induction of microtubule disruption in human HeLa cells assessed as increase in altered metaphase at LD50 after 24 hrs by immunofluorescence assay in presence of UVA light; format: cell-based
[19] = system: HaCaT; test: Induction of apoptotic morphological changes in human HaCaT cells at LD50 after 24 hrs by Hoechst 33258 staining-based fluorescence microscopy in presence of UVA light; format: cell-based
[20] = Drug uptake in endoplasmic reticulum of human HaCaT cells at 1 uM after 6 hrs by ER-tracker dye-based fluorescence microscopy; format: ADME, cell-based; method in brief: as §1
[21] = Dark toxicity against human Hep2 cells assessed as cell survival at 3 uM incubated for 6 hrs measured after 24 hrs by MTT assay; format: cell-based, HEp-2; details: read-out: Survival; method in brief: as §4
[22] = Drug uptake in endoplasmic reticulum of human HeLa cells at 1 uM after 6 hrs by ER-tracker dye-based fluorescence microscopy; format: ADME, cell-based; method in brief: as §1
[23] = system: HaCaT; test: Induction of cell morphological changes in human HaCaT cells assessed as deep deformation of cell membrane at LD90 after 24 hrs by Hoechst 33258 staining-based phase contrast microscopy in presence of 1 to 2 J/Cm'2 UVA light
[24] = Dark toxicity against human HeLa cells assessed as cell survival at 5 uM incubated for 6 hrs measured after 24 hrs by MTT assay; format: cell-based; details: read-out: Survival; method in brief: as §4
[25] = Dark toxicity against human HaCaT cells assessed as cell survival at 10 uM incubated for 6 hrs measured after 24 hrs by MTT assay; format: cell-based; details: read-out: Survival; method in brief: as §4
[26] = Induction of microtubule disruption in human HeLa cells assessed as abnormality in chromosome distribution at LD50 after 24 hrs by immunofluorescence assay in presence of UVA light; format: cell-based
[27] = system: HeLa; test: Induction of microtubule disruption in human HeLa cells assessed as increase in mitotic index at LD50 after 24 hrs by immunofluorescence assay in presence of UVA light; format: cell-based

COc1cc(C#Cc2ccc(C#Cc3cc(OC)c(C#CCO[C@@H]4O[C@H](CO)[C@@H](O)[C@H](O)[C@H]4O)cc3OC)c(N(C)C)c2)c(OC)cc1C#CCO[C@@H]1O[C@H](CO)[C@@H](O)[C@H](O)[C@H]1O
95.4%: viability at 6 h, 5 µM [24]
Toxic: Activity [2] | Activity [7] | Activity [10] | Activity [11] | Activity [19] | Activity [23]
Active: Drug uptake [4] | Drug uptake [20] | Drug uptake [22]
97.2%: viability at 6 h, 3 µM [21]
91.4%: viability at 6 h, 5 µM [15]
> 50%: mortality [17]
>50%: mortality [6] | mortality [8] | mortality [16]
active: Activity [1] | Activity [3] | Activity [5] | Activity [9] | Activity [12] | Activity [13] | Activity [14] | Activity [18] | Activity [26] | Activity [27]
71.5%: viability at 6 h, 10 µM [25]

COc1cc(C#Cc2ccc(C#CCO[C@@H]3O[C@H](CO)[C@@H](O)[C@H](O)[C@H]3O)cc2N(C)C)c(OC)cc1C#Cc1ccc(C#CCO[C@@H]2O[C@H](CO)[C@@H](O)[C@H](O)[C@H]2O)cc1N(C)C
97.7%: viability at 6 h, 3 µM [21]
active: Activity [1] | Activity [3] | Activity [5] | Activity [9] | Activity [12] | Activity [13] | Activity [14] | Activity [18] | Activity [26] | Activity [27]
Active: Drug uptake [4] | Drug uptake [20] | Drug uptake [22]
90.9%: viability at 6 h, 5 µM [15]
70.2%: viability at 6 h, 10 µM [25]
Toxic: Activity [2] | Activity [7] | Activity [10] | Activity [11] | Activity [19] | Activity [23]
>50%: mortality [6] | mortality [8] | mortality [16]
93.5%: viability at 6 h, 5 µM [24]
> 50%: mortality [17]
